The list is not random: actives were taken first. Their share in the collection is about 3.8%.
RGS4 act: RGS4 potentiation or activation; hit rate 0.92% among 310,000; B-score at 10 µM; HEK293 M3R/inducible RGS4, carbachol calcium flux Fluo4; hits give low values;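 active means B-score of the integrated calcium signal more than 4 SD below the library mean, with starting fluorescence not abnormally high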;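 further: negative B-score means reduced calcium response which marks RGS4 activation or potentiation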
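Test system: HEK293 cells with stable M3R and inducible RGS4; also added: carbachol at ECmax as muscarinic agonist stimulus; schedule: dye loading 30 min 37 °C, buffer rest 30 min RT; technique: kinetic calcium fluorescence imaging with Fluo4-AM dye, 2 µM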
Hep lipid drop: modulators of hepatic lipid droplet formation; AML12 mouse hepatocytes, oleate lipid droplets, BODIPY imaging; AID 1656; inhibition, % at 6.5 µM; hit rate 0.4% among 240,000;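 active means lipid droplet intensity inhibited by at least 50%, with more than 500 cells counted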
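Material – mouse AML12 hepatocyte cell line, fixed after treatment · Compound dosing – one dose, 6.5 µM compound · Times – compound with oleate, overnight · Measured by – Image-based BODIPY and DAPI two-channel analysis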
MrgX1 agonist: activates human MrgX1 receptor signaling; AID 588627; B-score at 10 µM; hit rate 0.44% among 310,000; MrgX1-HEK293 cells, Fluo-4 calcium fluorescence, agonist mode; hits give high values;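 active means calcium response B-score plate-corrected fluorescence ratio at least 3 library SD, with starting fluorescence B-score inside 5 SD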
Target sequence (Q96LB2 whole entry, looked up): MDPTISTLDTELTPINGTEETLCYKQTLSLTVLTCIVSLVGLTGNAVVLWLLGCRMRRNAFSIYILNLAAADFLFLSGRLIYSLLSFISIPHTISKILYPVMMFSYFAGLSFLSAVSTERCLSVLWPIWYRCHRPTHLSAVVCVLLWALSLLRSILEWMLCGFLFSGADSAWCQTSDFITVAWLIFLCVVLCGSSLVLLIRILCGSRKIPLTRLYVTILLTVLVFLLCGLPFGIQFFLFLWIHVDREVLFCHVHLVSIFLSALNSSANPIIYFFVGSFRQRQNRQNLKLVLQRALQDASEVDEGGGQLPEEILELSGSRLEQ
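Material: MrgX1-expressing HEK293 cells / Dosing: compound as first of three additions / Incubation: overnight seeding, then 1 h dark dye loading / Signal: Fluo-4 NW calcium fluorescence / Evaluation: B-scored fluorescence response ratio / Benchmarks: positive and negative control wells on each plate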
MrgX1 PAM: human MrgX1 positive allosteric modulation, primary screen. hit rate 0.63% among 310,000. MrgX1-HEK293, Fluo-4 calcium flux, FDSS; hits give high values. B-score at 10 µM. Q96LB2;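 active means plate-corrected calcium response at least 3 library SD above typical, normal starting fluorescence, not activating the receptor alone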;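 further: compound read alongside a low EC10 to EC30 dose of BAM8-22 agonist; peak minus trough fluorescence over baseline measured at the second addition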
RGS4 block: inhibitors of human RGS4; P49798; HEK293 M3R/RGS4 inducible, Fluo-4 calcium flux; hits give high values; triggered by carbachol at its EC20; B-score at 10 µM; hit rate 0.45% among 310,000; AID 463165;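 active means B-score, a plate-corrected calcium signal, over three deviations above library mean, with baseline fluorescence within five deviations of library mean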;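 further: RGS4 expression induced by doxycycline in cells with stable M3 receptor; B-score is computed from the integrated fluorescence ratio over baseline after carbachol; higher B-score means a larger calcium signal and so more RGS4 inhibition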
Target sequence (P49798 whole entry, looked up): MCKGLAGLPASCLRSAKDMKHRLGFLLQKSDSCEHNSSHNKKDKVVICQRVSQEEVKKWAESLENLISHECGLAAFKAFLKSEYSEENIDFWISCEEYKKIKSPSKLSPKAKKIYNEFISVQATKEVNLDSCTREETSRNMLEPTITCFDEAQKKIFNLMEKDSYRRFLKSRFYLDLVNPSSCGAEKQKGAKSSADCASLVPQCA
MrgX1 antagonist: antagonists of human MrgX1 receptor; Q96LB2; MRGX1-HEK293 calcium flux, Fluo-4, BAM8-22 antagonism; hits give low values; B-score at 10 µM; hit rate 1.3% among 310,000;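 active means calcium-response B-score plate-corrected more than 3 library SD below zero, starting fluorescence within 5 deviations, no agonist response on first addition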;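 further: peak minus trough fluorescence over baseline after final BAM8-22 challenge near maximal dose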
Each line names hits and unclear results; the compound was inactive in the other large screens.

O=C(O)CN1C(=O)/C(=C\c2cccc(OCc3ccccc3)c2)SC1=S	none
CCCn1c(N)c(Sc2ccccc2[N+](=O)[O-])c(=O)n(CCC)c1=O	none
CCNC(=O)C(=O)c1c(-c2ccccc2)[nH]c2ccccc12	none
CCOC(=O)C(NC(=O)c1ccccc1)(OCc1ccc(F)cc1)C(F)(F)F (configuration not stated)	none
CC(C)N1C(=O)S/C(=C/c2ccc(Sc3nc4ccccc4[nH]3)o2)C1=O	MrgX1 antagonist -7
COc1ccccc1-c1coc2cc(O)cc(O)c2c1=O	MrgX1 agonist 34
COc1ccccc1N(C)S(=O)(=O)c1ccc(C(=O)OCC(=O)NCc2ccco2)cc1	none (no result: Hep lipid drop)
Cc1ccc(C(=O)OCC(=O)Nc2sc3c(c2C#N)CCCC3)cc1NC(=O)c1ccco1	RGS4 act -7.5
COc1ccc(-c2nc(-c3cccs3)c(-c3cccs3)[nH]2)cc1OC	RGS4 act -7.95
C#CCOCCOCCOCCNc1nc(N2CCN(C(=O)CCCCCCCCCCNC(=O)[C@@H](CCSC)n3cc(CCO)nn3)CC2)nc(N2CCN(C(=O)CCCCCCCCCCNC(=O)[C@H]([C@@H](C)CC)n3cc(CCCCCN)nn3)CC2)n1	MrgX1 PAM 15 (no result: RGS4 act, Hep lipid drop, RGS4 block)
CC(=O)Nc1ccc(S(=O)(=O)c2cc(O)ccc2O)cc1	none
CC1(C)Cc2c(C#N)c(NC3CCCCC3)nc(-c3ccco3)c2CO1	MrgX1 agonist 29
O=C(COCc1cc(-c2ccc3c(c2)OCO3)on1)N1CCCCC1	none
COC(=O)c1ccc(CN(C(C)=O)c2ccccc2)o1	RGS4 act -7.3 (no result: Hep lipid drop)
C=C1CC2C=C(NC(C)=O)CC(C1)C2 (configuration not stated)	none (no result: Hep lipid drop)
CCOC(=O)CSc1nc2c(sc(=S)n2-c2ccccc2OC)c(=O)n1Cc1ccco1	MrgX1 agonist 40 (no result: Hep lipid drop)
CCOC(=O)C(NC(=O)c1cccc(Cl)c1)(OCc1ccc(F)cc1)C(F)(F)F (configuration not stated)	Hep lipid drop 64
CN(C)c1ccc(NC(=O)CCN2C(=O)c3cccc([N+](=O)[O-])c3C2=O)cc1	none
Cc1ccc(C(=O)N/C(=C/c2ccc(C(C)C)cc2)C(=O)NCCCN2CCOCC2)cc1	none
Cc1cc([N+](=O)[O-])nn1CCCC(=O)NCc1ccc(F)cc1	MrgX1 PAM 14
CCOc1ccc(NC(=O)CSc2nnc(Cc3cccn3C)n2-c2ccc(OC)cc2)cc1	MrgX1 antagonist -5.7
O=C(CCN=C1NS(=O)(=O)c2ccccc21)OCc1cccc(Cl)c1	none (no result: Hep lipid drop)
Cc1cc(C)n2c(SCC(=O)NC3CCCCC3)nnc2n1	none
CNC(=O)/C(C#N)=C/c1ccc(-c2ccc(OC)cc2[N+](=O)[O-])o1	MrgX1 antagonist -5.25
Cc1ccc(C)c(N(CC(=O)NCCc2ccccc2)C(=O)CCC(=O)Nc2ccccn2)c1	none
CCc1ccc(-n2c(=O)c3c(C)c(C)sc3n(CC(=O)NCC3CCCO3)c2=O)cc1 (configuration not stated)	none
C/C(CCC(C)C)=N\Nc1cc(C)c2ccccc2n1	MrgX1 PAM 10
CC[C@@]1(c2ccccc2)C(=O)N(C(=O)OC)N1C(=O)OC	MrgX1 antagonist -8.6
COc1ccc(O)c(C(=O)C2c3ccccc3C(=O)N2c2ccc(C)cc2)c1 (configuration not stated)	none
O=[N+]([O-])c1ccc(/C=N/Nc2nc(N3CCCCC3)nc(N3CCCCC3)n2)cc1	none
CCN(CC)CCNC(=O)c1ccc(NC(=O)c2ccccc2-c2ccc(C(F)(F)F)cc2)cc1	RGS4 act -9.5
CN1CCN(C(=O)NC2CCCCC2)CC1	none
CN1CCN(CC#CCn2c3ccccc3c3ccccc32)CC1	RGS4 act -7.1
Cc1ccc(-n2ncc3c2CCCC3NC(=O)c2ccoc2)cc1C (configuration not stated)	none
Cc1cc(C2=NNC(=NCCc3ccccc3)SC2)c(C)n1CC1CCCO1 (configuration not stated)	MrgX1 agonist 45.1
COc1ccc(/C=C/C(=O)NCC2COc3ccccc3O2)cc1OC (configuration not stated)	MrgX1 antagonist -7.06
Cn1cnc([N+](=O)[O-])c1Sc1ncccc1N	MrgX1 antagonist -7.2
COc1cc(/C=N/NC(N)=S)ccc1OCC(=O)Nc1ccc(C)cc1	MrgX1 antagonist -5.52
Cc1ccc(S(=O)(=O)N[C@H](C(=O)N2CCC(C(=O)N[C@@H](CCC(N)=O)C(=O)O)CC2)C(C)C)cc1	none
COc1cccc(C(=O)c2c(C)c(CCC#N)n3ccccc23)c1	none
CCOc1ccc(N=c2scc(-c3ccc(OC)cc3)n2CCO)cc1	none
CC(C)n1nc(C(=O)Nc2nc3ccccc3[nH]2)c2ccccc2c1=O	RGS4 act -9.5
CCOc1ccc(C(=O)NCC(=O)N2CCC3(CC2)NCCc2[nH]cnc23)cc1	none
CC1CCN(c2nc(CN3CCCCC3)nc3scc(-c4ccccc4)c23)CC1	RGS4 act -7.4
O=C(NCCCN1CCOCC1)C(=O)N/N=C/c1c2ccccc2cc2ccccc12	RGS4 act -9.2
CC(=O)N1CCC(C(=O)NCCOc2ccc(C)cc2)CC1	none
COc1ccccc1-n1cnnc1SCc1csc(-c2ccccc2)n1	none (no result: RGS4 act, RGS4 block)
CN(C)CCCN(Cc1ccccc1)C(=S)Nc1ccc(SC(F)F)cc1	RGS4 act -7.3
O=C(NCC1CCN(Cc2ccccc2F)CC1)Nc1cccc(Br)c1	none
CCCc1cc(=O)oc2cc(OC(=O)CN3C(=O)NC4(CCCC4)C3=O)ccc12	MrgX1 antagonist -8.6 (no result: Hep lipid drop)
COc1cc(/C=C(\C#N)C(=O)NC2CCCCC2)ccc1OCc1ccc(C(=O)O)cc1	MrgX1 PAM 7.62
COC(=O)CNC(=O)Cn1nc(C)c([N+](=O)[O-])c1C	MrgX1 PAM 12
O=[N+]([O-])c1ccc(O)c(C=Nc2ccc3c(c2)OCCO3)c1	none
CCc1cccc2sc(N3CCN(C(=O)c4ccc([N+](=O)[O-])o4)CC3)nc12	none (no result: Hep lipid drop)
CCOC(=O)c1c(N2C(=O)CC(Sc3ccccc3C(=O)O)C2=O)sc2c1CCCC2 (configuration not stated)	none
CC(=O)N(Cc1ccccc1)Cc1cn(CCC#N)nc1-c1cccc([N+](=O)[O-])c1	none
CCOc1cc(/C=N/NC(=O)C(O)(c2ccccc2)c2ccccc2)ccc1OC(=O)c1ccco1	RGS4 act -10 (no result: Hep lipid drop)
CCCn1ncc(CN2CCN(Cc3ccsc3)C(CCO)C2)c1C (configuration not stated)	none
O=C(N/N=C/C=C/c1ccccc1)C(O)c1ccccc1 (configuration not stated)	MrgX1 antagonist -5.9 (no result: Hep lipid drop)
Brc1cccc(-c2nc3cccnc3nc2-c2cccc(Br)c2)c1	RGS4 act -7
O=C(O)c1ccc(N/N=C/C2=C(N3CCOCC3)C(=C\c3ccccc3)/CC2)cc1	MrgX1 agonist 34
CC(=O)N/C(=C\c1ccccc1)C(=O)OCc1cccc(S(=O)(=O)N(C)C)c1	none
C#CCOCCOCCOCCNc1nc(N2CCN(C(=O)CCCCCCCCCCNC(=O)[C@H](CCCCN)n3cc(CCCC(=O)O)nn3)CC2)nc(N2CCN(C(=O)CCCCCCCCCCNC(=O)[C@H](CCCN=C(N)N)n3cc(C[C@@H](C)CC)nn3)CC2)n1	MrgX1 agonist 40 (no result: RGS4 act, Hep lipid drop, RGS4 block)

From PubChem BioAssay
